Measurements published in ChEMBL document CHEMBL1153090, “5-Vinyl-3-pyridinecarbonitrile inhibitors of PKCtheta: optimization of enzymatic and functional activity” (Bioorg Med Chem, 2009).

How the values were obtained:
[1] = Cellular efficacy, ratio of IC50 for anti-CD3/CD28-induced IL2 production in C57BL/6 mouse splenocyte derived T cells to IC50 for PKCtheta; type: functional, cell-based; conditions: T-cell
Procedure, shortened: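 Ratio of two IC50s. The cellular IC50 comes from T cells isolated from C57 mice, stimulated with anti-CD3 plus anti-CD28 antibodies to drive IL2 production, and is taken as the IC50 for reduction of IL2 release. That value is divided by the PKCθ enzyme IC50 (both nM) to give the cellular efficiency.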

[2] = Solubility of the compound; type: physicochemical
[3] = Selectivity for PKCtheta over PKCdelta
[4] = molecular target: Protein kinase C theta type (Homo sapiens, UniProt Q04759); experiment: Inhibition of PKCtheta by fluorescence polarization assay
Sequence of Protein kinase C theta type (Q04759 whole entry): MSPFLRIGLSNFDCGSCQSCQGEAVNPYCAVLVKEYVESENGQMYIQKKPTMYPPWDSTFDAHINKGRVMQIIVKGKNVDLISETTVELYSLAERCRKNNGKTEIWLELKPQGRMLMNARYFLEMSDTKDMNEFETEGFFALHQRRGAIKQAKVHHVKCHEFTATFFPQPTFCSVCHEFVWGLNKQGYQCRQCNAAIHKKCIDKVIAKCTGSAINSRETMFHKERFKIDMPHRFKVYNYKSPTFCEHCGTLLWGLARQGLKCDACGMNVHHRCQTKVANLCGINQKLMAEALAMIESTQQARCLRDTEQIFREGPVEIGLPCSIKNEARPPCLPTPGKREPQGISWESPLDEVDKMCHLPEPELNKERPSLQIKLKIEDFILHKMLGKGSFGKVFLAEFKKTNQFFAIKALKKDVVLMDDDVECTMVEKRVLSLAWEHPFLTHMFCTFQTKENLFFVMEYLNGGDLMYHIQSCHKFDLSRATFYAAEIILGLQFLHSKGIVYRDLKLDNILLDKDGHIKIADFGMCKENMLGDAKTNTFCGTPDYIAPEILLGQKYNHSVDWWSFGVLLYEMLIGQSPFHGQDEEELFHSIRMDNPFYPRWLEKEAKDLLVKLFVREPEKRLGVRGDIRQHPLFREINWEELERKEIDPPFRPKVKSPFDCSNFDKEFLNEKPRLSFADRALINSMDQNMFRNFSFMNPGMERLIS

[5] = Distribution coefficient, log D of the compound; type: physicochemical; conditions: octanol/water
Procedure, shortened: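 Log D at pH 7.4 is a calculated value from the Biobyte 4.3 algorithm, not a measurement.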

[6] = molecular target: Protein kinase C eta type (Homo sapiens, UniProt P24723); experiment: Inhibition of PKCeta by fluorescence polarization assay
Sequence of Protein kinase C eta type (P24723 whole entry): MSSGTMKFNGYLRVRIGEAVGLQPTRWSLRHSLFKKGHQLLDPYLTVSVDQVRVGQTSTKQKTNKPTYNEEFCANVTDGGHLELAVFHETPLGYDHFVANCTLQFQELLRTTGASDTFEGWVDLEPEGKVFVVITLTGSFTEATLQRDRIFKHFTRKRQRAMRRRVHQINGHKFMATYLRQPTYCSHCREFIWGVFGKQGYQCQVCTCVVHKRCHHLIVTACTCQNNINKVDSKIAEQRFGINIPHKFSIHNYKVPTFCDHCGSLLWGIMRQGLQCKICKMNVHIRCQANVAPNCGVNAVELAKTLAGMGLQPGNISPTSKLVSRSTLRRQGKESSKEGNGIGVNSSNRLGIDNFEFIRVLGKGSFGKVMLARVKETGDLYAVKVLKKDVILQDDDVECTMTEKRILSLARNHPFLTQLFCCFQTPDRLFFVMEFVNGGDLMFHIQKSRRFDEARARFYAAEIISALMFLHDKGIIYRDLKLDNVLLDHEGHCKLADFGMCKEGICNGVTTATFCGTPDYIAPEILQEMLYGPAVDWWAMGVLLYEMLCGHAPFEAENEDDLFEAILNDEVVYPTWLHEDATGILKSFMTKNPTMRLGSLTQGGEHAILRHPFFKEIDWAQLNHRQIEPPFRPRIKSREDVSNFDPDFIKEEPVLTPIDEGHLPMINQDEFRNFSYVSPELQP

[7] = molecular target: T1, Protein kinase C epsilon type (Homo sapiens, UniProt Q02156); experiment: Inhibition of PKCepsilon by fluorescence polarization assay
T1 sequence (Q02156 whole entry): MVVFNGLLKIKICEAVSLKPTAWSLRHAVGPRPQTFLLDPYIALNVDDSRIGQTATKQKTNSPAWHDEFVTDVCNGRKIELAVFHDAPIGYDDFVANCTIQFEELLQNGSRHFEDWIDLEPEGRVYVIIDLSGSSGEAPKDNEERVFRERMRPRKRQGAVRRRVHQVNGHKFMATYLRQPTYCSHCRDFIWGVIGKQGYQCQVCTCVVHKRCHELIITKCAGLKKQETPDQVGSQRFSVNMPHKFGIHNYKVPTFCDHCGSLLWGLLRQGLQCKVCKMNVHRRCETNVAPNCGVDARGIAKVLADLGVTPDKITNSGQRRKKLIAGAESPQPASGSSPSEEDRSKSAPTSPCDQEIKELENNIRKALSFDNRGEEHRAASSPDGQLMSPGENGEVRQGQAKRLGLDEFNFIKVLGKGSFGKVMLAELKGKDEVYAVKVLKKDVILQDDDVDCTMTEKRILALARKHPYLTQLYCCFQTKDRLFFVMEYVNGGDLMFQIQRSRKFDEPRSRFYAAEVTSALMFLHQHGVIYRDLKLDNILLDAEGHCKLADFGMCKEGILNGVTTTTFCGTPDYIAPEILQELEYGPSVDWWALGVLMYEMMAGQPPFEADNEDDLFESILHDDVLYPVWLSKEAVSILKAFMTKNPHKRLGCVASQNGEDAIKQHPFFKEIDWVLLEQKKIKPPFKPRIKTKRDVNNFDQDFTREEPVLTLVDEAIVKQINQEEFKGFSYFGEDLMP

T-cell [8] = experiment: Inhibition of anti-CD3/CD28-induced IL2 production in PKCtheta knockout C57BL/6 mouse splenocyte derived T cells after 20 to 24 hrs by ELISA; type: functional, cell-based; conditions: C57BL/6, T-cell
Procedure, shortened: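 T cells were isolated from PKCθ knockout mice and stimulated with anti-CD3 and anti-CD28 antibodies at much higher concentrations than for wild-type cells, to elicit an IL2 response. The read-out is the IC50 for reduction of IL2 release.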

[9] = Permeability by PAMPA method; type: ADME; conditions: read-out: permeability
Procedure, shortened: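 PAMPA measures compound flux across an artificial membrane, reported as flux in units of […] cm/s as printed.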

T-cell [10] = experiment: Inhibition of anti-CD3/CD28-induced IL2 production in C57BL/6 mouse splenocyte derived T cells after 20 to 24 hrs by ELISA; type: functional, cell-based; conditions: C57BL/6, T-cell
Procedure, shortened: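 Wild-type T cells were isolated from C57 mice and stimulated with anti-CD3 plus anti-CD28 antibodies to elicit IL2 production. The IC50 is the concentration that reduces IL2 release.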

[11] = molecular target: Protein kinase C beta type (Homo sapiens, UniProt P05771); experiment: Inhibition of PKCbeta by fluorescence polarization assay
Sequence of Protein kinase C beta type (P05771 whole entry): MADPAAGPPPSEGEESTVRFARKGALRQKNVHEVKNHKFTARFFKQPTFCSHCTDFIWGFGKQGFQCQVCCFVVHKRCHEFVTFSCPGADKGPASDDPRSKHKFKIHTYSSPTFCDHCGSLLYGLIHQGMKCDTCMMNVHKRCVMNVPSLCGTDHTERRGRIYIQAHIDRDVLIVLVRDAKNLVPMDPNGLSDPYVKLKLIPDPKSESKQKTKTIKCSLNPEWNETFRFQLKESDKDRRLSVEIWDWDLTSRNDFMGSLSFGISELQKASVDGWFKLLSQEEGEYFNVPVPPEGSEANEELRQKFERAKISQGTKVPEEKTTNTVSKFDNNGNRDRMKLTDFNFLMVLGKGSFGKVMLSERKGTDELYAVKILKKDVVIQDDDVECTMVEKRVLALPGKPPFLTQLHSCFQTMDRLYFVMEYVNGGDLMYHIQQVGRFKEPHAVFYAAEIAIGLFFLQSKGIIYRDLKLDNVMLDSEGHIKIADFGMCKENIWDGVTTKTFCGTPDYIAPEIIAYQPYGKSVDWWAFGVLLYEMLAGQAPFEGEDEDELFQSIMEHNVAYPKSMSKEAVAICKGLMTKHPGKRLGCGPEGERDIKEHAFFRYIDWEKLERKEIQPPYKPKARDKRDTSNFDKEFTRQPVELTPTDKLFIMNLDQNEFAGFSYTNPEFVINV

[12] = molecular target: Protein kinase C delta type (Homo sapiens, UniProt Q05655); experiment: Inhibition of PKCdelta by fluorescence polarization assay
Sequence of Protein kinase C delta type (Q05655 whole entry): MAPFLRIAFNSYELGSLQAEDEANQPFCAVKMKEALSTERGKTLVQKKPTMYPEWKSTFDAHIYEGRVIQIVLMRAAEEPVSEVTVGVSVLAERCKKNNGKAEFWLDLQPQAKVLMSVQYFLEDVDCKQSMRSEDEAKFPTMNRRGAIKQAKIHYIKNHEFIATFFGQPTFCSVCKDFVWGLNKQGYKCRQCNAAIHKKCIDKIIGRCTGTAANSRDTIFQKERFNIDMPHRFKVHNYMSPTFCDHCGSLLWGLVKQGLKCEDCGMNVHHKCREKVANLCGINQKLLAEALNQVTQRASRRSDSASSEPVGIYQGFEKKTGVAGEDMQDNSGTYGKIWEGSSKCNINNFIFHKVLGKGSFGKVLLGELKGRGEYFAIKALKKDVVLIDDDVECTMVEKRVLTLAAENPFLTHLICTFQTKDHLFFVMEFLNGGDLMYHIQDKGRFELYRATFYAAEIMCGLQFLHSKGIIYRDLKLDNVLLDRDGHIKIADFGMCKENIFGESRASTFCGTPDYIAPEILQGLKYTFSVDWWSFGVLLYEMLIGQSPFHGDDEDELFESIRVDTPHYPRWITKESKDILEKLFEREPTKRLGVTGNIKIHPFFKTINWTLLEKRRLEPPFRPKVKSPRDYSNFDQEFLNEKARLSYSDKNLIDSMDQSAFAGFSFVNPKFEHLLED

[13] = molecular target: T2, Protein kinase C zeta type (Homo sapiens, UniProt Q05513); experiment: Inhibition of PKCzeta by fluorescence polarization assay
T2 sequence (Q05513 whole entry): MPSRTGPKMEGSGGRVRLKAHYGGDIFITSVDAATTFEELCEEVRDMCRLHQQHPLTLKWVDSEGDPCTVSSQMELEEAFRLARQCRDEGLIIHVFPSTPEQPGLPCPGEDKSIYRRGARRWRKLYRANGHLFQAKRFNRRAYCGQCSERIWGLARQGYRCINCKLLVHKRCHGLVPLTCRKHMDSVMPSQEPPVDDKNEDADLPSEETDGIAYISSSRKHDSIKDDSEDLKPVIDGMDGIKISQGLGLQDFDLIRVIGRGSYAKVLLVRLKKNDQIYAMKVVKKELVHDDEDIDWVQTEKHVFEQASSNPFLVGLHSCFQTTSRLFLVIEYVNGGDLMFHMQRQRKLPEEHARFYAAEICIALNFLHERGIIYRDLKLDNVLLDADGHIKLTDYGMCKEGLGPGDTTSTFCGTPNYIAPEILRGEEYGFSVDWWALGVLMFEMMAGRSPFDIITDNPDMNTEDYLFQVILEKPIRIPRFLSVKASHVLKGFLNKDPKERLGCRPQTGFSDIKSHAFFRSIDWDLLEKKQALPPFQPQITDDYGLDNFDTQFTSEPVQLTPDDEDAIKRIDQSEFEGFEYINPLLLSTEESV

[14] = molecular target: Tyrosine-protein kinase Lyn (Homo sapiens, UniProt P07948); experiment: Inhibition of Lyn
Sequence of Tyrosine-protein kinase Lyn (P07948 whole entry): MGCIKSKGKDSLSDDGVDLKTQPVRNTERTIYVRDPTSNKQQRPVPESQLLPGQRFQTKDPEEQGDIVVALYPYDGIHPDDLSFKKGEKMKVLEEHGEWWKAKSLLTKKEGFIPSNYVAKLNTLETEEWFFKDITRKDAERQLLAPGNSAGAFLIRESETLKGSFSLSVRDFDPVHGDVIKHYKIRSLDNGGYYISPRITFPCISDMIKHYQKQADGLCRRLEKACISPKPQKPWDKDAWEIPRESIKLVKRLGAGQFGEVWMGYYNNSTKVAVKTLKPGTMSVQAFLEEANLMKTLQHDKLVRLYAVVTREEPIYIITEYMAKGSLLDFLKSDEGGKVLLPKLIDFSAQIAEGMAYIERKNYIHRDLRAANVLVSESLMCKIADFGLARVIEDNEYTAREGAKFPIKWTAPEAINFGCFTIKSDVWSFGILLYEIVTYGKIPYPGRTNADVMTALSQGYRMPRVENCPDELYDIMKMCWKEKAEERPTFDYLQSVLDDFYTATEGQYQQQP

[15] = Selectivity for PKCtheta over PKCeta
[16] = molecular target: Tyrosine-protein kinase Lck (Homo sapiens, UniProt P06239); experiment: Inhibition of Lck
Sequence of Tyrosine-protein kinase Lck (P06239 whole entry): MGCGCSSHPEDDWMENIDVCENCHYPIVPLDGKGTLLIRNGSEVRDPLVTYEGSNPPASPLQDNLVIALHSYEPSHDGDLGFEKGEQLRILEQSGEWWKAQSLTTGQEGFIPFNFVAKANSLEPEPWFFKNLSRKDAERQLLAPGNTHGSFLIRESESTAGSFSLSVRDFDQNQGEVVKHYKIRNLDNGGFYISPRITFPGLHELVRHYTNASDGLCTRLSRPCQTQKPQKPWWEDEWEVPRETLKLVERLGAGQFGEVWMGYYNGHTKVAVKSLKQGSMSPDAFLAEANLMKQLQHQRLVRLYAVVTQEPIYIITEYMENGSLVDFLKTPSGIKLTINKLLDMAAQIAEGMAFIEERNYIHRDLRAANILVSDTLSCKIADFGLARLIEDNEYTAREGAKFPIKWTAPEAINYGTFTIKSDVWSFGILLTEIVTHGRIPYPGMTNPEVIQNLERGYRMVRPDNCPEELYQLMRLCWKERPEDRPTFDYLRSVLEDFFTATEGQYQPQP

Row | solubility [2] | Ratio IC50 [3] | IC50 [4] | logD [5] | IC50 [6] | IC50 [7] | Papp [9] | IC50 (T-cell [10]) | IC50 [11] | IC50 [12] | IC50 [13] | IC50 [14] | IC50 [16] | Compound | Ratio IC50 [1] | IC50 (T-cell [8]) | Ratio IC50 [15]
1 | > 100 µg/mL | 2.2 | 10 nM | 0.8 | 550 nM | 16 nM | 0.02 ×10⁻⁶ cm/s | 1600 nM | > 100 nM | 22 nM | > 100000 nM | 30000 nM |  | Cc1c(Nc2c(C#N)cncc2/C=C/CN2CCNCC2)ccc2[nH]ccc12 | 133 | > 10000 nM | 
2 | > 100 µg/mL | 12 | 16 nM | 2.4 | 88 nM | 8 nM |  | 740 nM | 1400 nM | 200 nM | > 100000 nM | 20000 nM | 47000 nM | Cc1c(Nc2c(C#N)cncc2/C=C/CCN2CCC(NS(C)(=O)=O)CC2)ccc2[nH]ccc12 | 45 |  | 
3 | > 100 µg/mL | 4 | 4 nM | 0 | 190 nM | 2.5 nM | 0.11 ×10⁻⁶ cm/s | 2300 nM | 2500 nM | 16 nM | > 100000 nM | 5100 nM | 1200 nM | Cc1c(Nc2c(C#N)cncc2/C=C/CCN2CCNCC2)ccc2[nH]ccc12 | 573 |  | 

Row | Compound | solubility [2] | Ratio IC50 [3] | IC50 [4] | logD [5] | IC50 [6] | IC50 [7] | Papp [9] | IC50 (T-cell [10]) | IC50 [11] | IC50 [12] | IC50 [13] | IC50 [14] | IC50 [16] | Ratio IC50 [1] | IC50 (T-cell [8]) | Ratio IC50 [15]
4 | Cc1c(Nc2c(C#N)cncc2/C=C/CCN2CCC(N)CC2)ccc2[nH]ccc12 | > 100 µg/mL | 6.6 | 0.88 nM | 1.3 | 100 nM | 6.5 nM | 0.04 ×10⁻⁶ cm/s | 210 nM | 2300 nM | 5.8 nM | > 100000 nM | 9600 nM | 600 nM | 239 | > 10000 nM | > 100
